STAT3 inh – STAT3 signaling inhibition; actives 0.89% (n = 190,000); inhibition, % at 5.5 µM; AID 862; U3A cells, IL-6 STAT3-luciferase reporter, luminescence; host cell line lacks STAT1;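 active = inhibition above the mean inhibition across all screened compounds plus 3 SD, cut at about 44% in these data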;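 also: 0% = DMSO only wells and 100% = 100 µM nifuroxazide control wells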
STAT3 act-1 – STAT3 signaling activation. activation (% of control), % at 5.6 µM. actives 0.91% (n = 190,000). U3A cells, IL-6 STAT3-luciferase reporter, luminescence; 100% = signal with IL-6 EC80 alone;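 active = activation above the screen-wide mean of compound activation plus 3 SD, cut at about 130% in these data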;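 also: 0% = background luminescence of wells with medium and substrate only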
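Material: human STAT1-deficient U3A cells with stable STAT3-luciferase reporter / Probe or stimulus: IL-6 stimulus at 33 ng/mL final / Schedule: 1 h compound pre-exposure, 6 h IL-6 stimulation, 37 °C / Technique: luminescence / Read-out basis: percent of IL-6-only median luminescence / Control set: IL-6-only high control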
STAT1 inh – inhibitors of IFN-gamma induced STAT1 signaling | inhibition, % at 5.5 µM | NIH 3T3 STAT1-luciferase reporter, luminescence | AID 920 | actives 0.35% (n = 200,000);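 active = inhibition above a set limit, the mean inhibition across all tested compounds plus 3 SD, cut at about 34% in these data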;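 also: 0% = IFN-gamma with DMSO and 100% = IFN-gamma with 300 µM nifuroxazide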
STAT1 act-1 – STAT1 signaling activation. NIH 3T3 STAT1-luciferase reporter, IFN-gamma, luminescence; 100% = IFN-gamma alone, no compound. activation (% of control), % at 5.5 µM. actives 2.6% (n = 200,000);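 active = activation above the screen-wide mean activation plus 3 SD, cut at about 130% in these data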;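 also: raw ratio to IFN-gamma control signal so 100% means no change and 0% no light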
NF-kB neuron act – NF-kB expression increase, human neuronal cells. actives 1.6% (n = 190,000). fold change at 12.5 µM. AID 1239. NF-kB reporter expression; active compounds read high; in the data active = fold change above about 3.3
APP 5'UTR act – activates APP 5'UTR luciferase reporter; SH-SY5Y APP 5'UTR luciferase reporter, luminescence; zero percent = DMSO vehicle wells; activation, % at 2 µM; actives 1% (n = 190,000); AID 1276;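 active = activation above a set limit, based on mean plus 3 SD of controls, cut at about 140% in these data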
STAT3 act-2 – STAT3 activation, confirmation assay | shares compounds with STAT3 act-1 | AID 1267 | actives 64% (n = 1,200) | potentiation (% of control), % at 5.7 µM | U3A STAT3-luciferase reporter, IL-6 potentiation, luminescence; U3A cells lack STAT1; 100 means same as IL-6 alone;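 active = percent activation of the STAT3 luciferase reporter above a set limit taken from the earlier primary screen, cut at about 130% in these data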;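 also: 0% = background signal of medium plus substrate and 100% = median of IL-6 with DMSO wells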
NFkB act 2 – NF-kappaB activation in STAT3 activator counter-screen; shares compounds with STAT3 act-1; human cells, NF-kappaB reporter activation; activation (% of control), % at 5.7 µM; actives 11% (n = 1,200); AID 1309; in the data active = activation above about 120%;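 also: reporter induced by TNF-alpha stimulation; 100% = median of stimulated DMSO wells and 0% = no signal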
STAT1 act-2 – activates STAT1, counter-screen to STAT3 activators; shares compounds with STAT3 act-1; NIH 3T3 STAT1-luciferase reporter, IFN-gamma, luminescence; activation (% of control), % at 5.7 µM; actives 13% (n = 1,200); AID 1318;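 active = activation above the solvent-only control well mean plus 3 SD, set per screening run, cut at about 120% in these data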;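 also: 100% = IFN-gamma with DMSO median signal so 100% means no change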
Starred values were filed as active, the others as inactive; nt = no result shown. Only some compounds are listed: those with a hit (about 5.1% of all), similar ones and a draw of the others.

SMILES	STAT3 inh	STAT3 act-1	STAT1 inh	STAT1 act-1	NF-kB neuron act	APP 5'UTR act	STAT3 act-2	NFkB act 2	STAT1 act-2
CN(C)S(=O)(=O)N1CCc2ccccc21	-54	146*	-2	100	1.1	-10	133	102	101
CCCC(C)NC(=O)Cc1ccccc1[N+](=O)[O-] (stereo not drawn)	-30	126	4	96	1.1	11	nt	nt	nt
CCCOc1ccc(-c2nc(OC)c3ccccc3n2)cc1	-42	142*	-7	106	1.7	0	152*	105	100
Cc1c(NC(=O)C(C)N2C(=O)C3CCCCC3C2=O)c(=O)n(-c2ccccc2)n1C (stereo not drawn)	18	93	-5	104	1.2	4	nt	nt	nt
COC(=O)c1ccc(N2CCN(CC(=O)c3ccc(-c4ccccc4)cc3)CC2)c([N+](=O)[O-])c1	-43	144*	-9	108	1.3	6	138*	108	124*
COc1ccc(CN(C(=O)c2cccs2)C(C(=O)NC2CCCCC2)c2ccc3ncccc3c2)cc1 (stereo not drawn)	-8	112	22	79	0.51	22	nt	nt	nt
CCCCCCn1c(N)c(C#N)c2ccc([N+](=O)[O-])cc2c1=O	1	104	-1	101	0.66	-2	nt	nt	nt
CC(C)C1NC(=S)N(Cc2ccccc2)C1=O (stereo not drawn)	-46	142*	-3	103	1.2	-1	98	105	99
CCS(=O)(=O)Nc1c(C(=O)OC)[nH]c2ccccc12	-42	139*	15	86	1.2	6	119	97	92
O=c1oc2ccccc2c(O)c1/C=C1\C=Nc2ccccc21	-76	161*	6	95	1.6	4	152*	104	90
C=CCc1cccc(CNc2c(C)cc(C)cc2C)c1O	-4	107	-6	102	0.96	13	nt	nt	nt
Cc1cccnc1NC(=O)Cn1nc([N+](=O)[O-])cc1C	7	100	-1	99	1.2	-14	nt	nt	nt
CCCn1c(N2CCN(CC(=O)c3c[nH]c4ccccc34)CC2)nc2c1c(=O)[nH]c(=O)n2C	-53	147*	1	99	0.88	3	139*	104	97
O=C(Cc1cscn1)c1ccc(O)cc1O	-49	146*	-3	103	1.2	1	100	100	104
O=C(O)CSc1c[nH]c2ccccc12	-49	151*	9	92	1.1	-20	121	104	96
COc1cc(-c2noc(CCCC(=O)NC3CCCCC3)n2)cc(OC)c1OC	14	94	2	98	1.2	17	nt	nt	nt
Cc1ccc(CNC(=O)CNC(=O)c2c(C)nn(C)c2Cl)cc1	4	99	3	97	0.94	-2	nt	nt	nt
Cc1nnc(NC(=O)c2oc3c(ccc4ccccc43)c2C)s1	-59	150*	-8	107	1	0	146*	106	102
Cc1ccc(-c2cc(C(=O)NCC3CCCO3)no2)cc1 (stereo not drawn)	17	89	-15	114	3.2	112	nt	nt	nt
CCOC(=O)c1c(C)n(OCc2ccccc2)c2ccc3c(no[n+]3[O-])c12	2	102	-11	109	1.3	0	nt	nt	nt
COc1ccc(C2CC(c3cccs3)=Nc3ccccc3S2)cc1 (stereo not drawn)	-1	102	-33	128	1.2	85	nt	nt	nt
Cc1c(Cl)ccc2c1NC(=O)[C@]21[C@@H]2C(=O)N(Cc3ccccc3)C(=O)[C@@H]2[C@@H]2CCCN21	-43	141*	-2	102	0.88	-5	127	101	89
CCc1ccc(Nc2ncc3c(n2)CC(c2ccc(OC)cc2)CC3=O)cc1 (stereo not drawn)	4	101	-8	107	0.99	9	nt	nt	nt
CCOC(=O)CN1C(=O)C(O)(c2c(C)[nH]c3ccccc23)c2ccccc21 (stereo not drawn)	-75	167*	9	91	0.91	-8	126	107	94
Cc1nc2c(c3c1[nH]c1ccccc13)C(O)CC(C)(C)C2 (stereo not drawn)	-1	98	2	99	0.88	0	nt	nt	nt
SMILES	STAT3 inh	STAT3 act-1	STAT1 inh	STAT1 act-1	NF-kB neuron act	APP 5'UTR act	STAT3 act-2	NFkB act 2	STAT1 act-2
CC(=O)Nc1c(Cl)n(C(C)=O)c2ccccc12	-91	175*	10	91	1.1	12	159*	103	94
Cc1cc(C)c2oc(-c3ccc(C)c(NC(=S)NC(=O)/C=C/c4ccco4)c3)nc2c1	-44	151*	6	94	0.94	16	146*	109	103
COc1ccc(Cl)cc1NC(=O)c1[nH]nc(OC)c1[N+](=O)[O-]	-35	144*	5	93	0.83	-1	140*	96	95
O=S(=O)(Nc1cc(Sc2cccc3cccnc23)c(O)c2ccccc12)c1ccccc1	-96	176*	4	96	0.5	-75	148*	128*	128*
Cc1ccc(-c2nn(-c3ccccc3)cc2NC(=O)CCl)cc1	10	96	-12	108	0.99	-20	nt	nt	nt
O=c1c2ccccc2nnn1Cc1ccccc1Cl	10	94	12	87	1	14	nt	nt	nt
Cc1ccc(NC(=O)CCn2nc([N+](=O)[O-])cc2C)nc1	6	94	3	97	1.2	-15	nt	nt	nt
Cc1nn2c(-c3ccccc3)nnc2c2ccccc12	-79	170*	-8	108	1.3	47	143*	117	115
COc1ccc(C2CC(c3cccs3)=NN2S(=O)(=O)c2ccc(C)cc2)cc1 (stereo not drawn)	10	99	6	91	nt	9	nt	nt	nt
COC(=O)C1=C(C)NC2=C(C(=O)CCC2)C1c1coc2ccccc2c1=O (stereo not drawn)	-39	139*	14	86	0.9	-13	147*	107	110
Nc1nc(N)nc(COc2ccccc2)n1	-19	117	-18	116	1.8	38	nt	nt	nt
CCCSc1nnc(Sc2nnnn2-c2ccccc2)s1	-83	178*	10	91	1.2	-95	147*	103	90
O=C(N/N=C/c1ccc(N2CCOCC2)cc1)c1ccccc1OCCOc1ccccc1	-9	111	-16	113	0.63	-4	nt	nt	nt
